# Calls of active or inactive are those of the source. The calls are words filed in the database; no cut-off is given here.
# Legend:
# L1210 [1] = experiment: Cytotoxicity against mouse L1210 cells after 48 hrs by Coulter counting method; format: functional, cell-based; settings: L1210, 48 h
# Method in brief: (§1)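 (5–7.5) × 10⁴ tumour cells per well with test compound. Proliferation ran 48 h for L1210 and 72 h for CEM and HeLa, at 37 °C in humidified CO₂. Cells counted in a Coulter counter. IC50 taken as the concentration that inhibited cell proliferation by 50%.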
# CCRF-CEM = experiment: Cytotoxicity against human CEM cells after 72 hrs by Coulter counting method; format: cell-based; method in brief: as §1
# HeLa [2] = experiment: Cytotoxicity against human HeLa cells after 72 hrs by Coulter counting method; format: functional, cell-based; method in brief: as §1
# REH [3] = experiment: Induction of apoptosis in human REH cells assessed as ROS production at 1 uM after 30 mins using H2DCFDA by flow cytometry (reference value: 0.11%); format: functional
# REH [4] = experiment: Induction of apoptosis in human REH cells assessed as viable cells at 1 uM after 48 hrs using propidium iodide/annexin-V by flow cytometry (reference value: 72.6 %); format: functional; settings: read-out: Activity
# Method in brief: (§2)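 REH cells given 1 μM compound for 48 h alongside DMSO controls. Harvested, washed in PBS, resuspended in binding buffer (10 mM HEPES pH 7.4, 144 mM NaCl, 25 mM CaCl₂).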
# L1210 [5] = experiment: Ratio of melphalan IC50 to compound IC50 for mouse L1210 cells after 48 to 72 hrs by Coulter counter cell counting
# [6] = Ratio of melphalan IC50 to compound IC50 for human CEM cells after 48 to 72 hrs by Coulter counter cell counting; settings: CCRF-CEM (CEM) cells
# K562 = experiment: Cytotoxicity against human K562 cells after 48 to 72 hrs; format: functional, cell-based
# Method in brief: (§3)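 REH and K562 cells at 0.5 × 10⁵ cells/ml, given 0–10 μM compound, with a DMSO vehicle control. Read at 48 and 72 h by trypan blue dye exclusion (cells precultured 24 h before dosing) and by MTT. Three independent experiments, MTT in duplicate.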
# REH [7] = experiment: Induction of apoptosis in human REH cells assessed as necrotic cells at 1 uM after 48 hrs using propidium iodide/annexin-V by flow cytometry (reference value: 2.5 %); format: functional; method in brief: as §2
# REH [8] = experiment: Induction of apoptosis in human REH cells assessed as early apoptotic cells at 1 uM after 48 hrs using propidium iodide/annexin-V by flow cytometry (reference value: 16.2 %); format: functional; method in brief: as §2
# REH [9] = experiment: Induction of apoptosis in human REH cells assessed as late apoptotic cells at 1 uM after 48 hrs using propidium iodide/annexin-V by flow cytometry (reference value: 8.7 %); format: functional; method in brief: as §2
# REH [10] = experiment: Induction of apoptosis in human REH cells assessed as DNA fragmentation at 0.5 uM after 48 hrs by agarose gel electrophoresis; format: functional, cell-based
# Method in brief: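 REH cells given 0, 0.1, 0.5, 1 and 5 μM for 48 h, DMSO vehicle control. Cells lysed in Triton X-100/proteinase K buffer at 55 °C for 5 h, then RNase (50 μg/ml) 1 h at 37 °C. DNA precipitated with sodium acetate/isopropanol and run on 2% agarose at 50 V for 3 h.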
# HeLa [11] = experiment: Ratio of melphalan IC50 to compound IC50 for human HeLa cells after 48 to 72 hrs by Coulter counter cell counting
# REH [12] = experiment: Induction of apoptosis in human REH cells assessed as ROS production at 1 uM after 60 mins using H2DCFDA by flow cytometry (reference value: 0.11%); format: functional
# REH [13] = experiment: Induction of apoptosis in human REH cells assessed as ROS production at 1 uM after 5 mins using H2DCFDA by flow cytometry (reference value: 0.11%); format: functional
# REH [14] = experiment: Cell cycle arrest in human REH cells assessed as accumulation at sub-G1 phase at 0.1 to 1 uM after 48 hrs using propidium iodide by flow cytometry; format: functional, cell-based
# Method in brief: (§4)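 REH cells (0.5 × 10⁵ cells/ml) precultured 24 h, then exposed to 0, 0.1, 0.5 or 1 μM compound for 48 h. Harvested, fixed in 70% chilled ethanol, stained with propidium iodide, analysed by flow cytometry, at least 10,000 cells per sample. Phase distribution from histograms, two independent experiments.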
# REH [15] = experiment: Induction of apoptosis in human REH cells assessed as loss of mitochodrial membrane potential at 0.5 to 1 uM after 48 hrs using JC-1 staining by flow cytometry; format: functional, cell-based
# Method in brief: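 REH cells exposed to 0.5 or 1 μM compound for 48 h, then incubated with 0.5 μM JC-1 for 20 min at 37 °C, washed and read by flow cytometry. Green-to-red fluorescence ratio reported. 2,4-DNP as positive control, DMSO-treated cells as controls. Two independent experiments.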
# REH [16] = experiment: Induction of apoptosis in human REH cells assessed as ROS production at 1 uM after 15 mins using H2DCFDA by flow cytometry (reference value: 0.11%); format: functional
# REH [17] = experiment: Cell cycle arrest in human REH cells at 0.1 to 1 uM after 48 hrs using propidium iodide by flow cytometry; format: functional, cell-based; method in brief: as §4
# REH [18] = experiment: Cytotoxicity against human REH cells after 48 to 72 hrs; format: functional, cell-based; method in brief: as §3
# REH [19] = experiment: Cytotoxicity against human REH cells at 0.5 uM after 48 hrs using ethidium bromide staining by live-dead assay relative to 293T cells; format: functional
# Method in brief: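 REH and 293T cells seeded at 1 × 10^5/ml, exposed to 0.5 μM compound for 48 h; DMSO vehicle control. Harvested cells stained with ethidium bromide (5 μg/ml), which enters membrane-compromised dead cells, and dead fraction quantified by flow cytometry. REH cultured in RPMI1640, 293T in DMEM, both with 10% FBS, penicillin/streptomycin, 37 °C, 5% CO2.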
# REH [20] = experiment: Induction of apoptosis in human REH cells assessed as ROS production at 1 uM after 5 to 60 mins using H2DCFDA by flow cytometry (reference value: 0.11%); format: functional
# REH [21] = experiment: Effect on cell cycle progression in human REH cells at 0.1 to 1 uM after 48 hrs using propidium iodide by flow cytometry; format: functional, cell-based; method in brief: as §4
Structure (SMILES),IC50 (L1210 [1]),IC50 (CCRF-CEM),IC50 (HeLa [2]),further results
N#CSc1c(-c2ccc([N+](=O)[O-])cc2)nc2sc(Cc3ccc(Cl)cc3)nn12,50 µM,20 µM,16 µM,–
O=[N+]([O-])c1ccc(-c2nc3sc(Cc4ccc(Cl)cc4)nn3c2Br)cc1,94 µM,73 µM,> 250 µM,–
COc1ccc(-c2nc3sc(Cc4ccc(Cl)cc4)nn3c2Br)cc1,63 µM,58 µM,66 µM,–
O=Cc1c(-c2ccc(Cl)cc2)nc2sc(Cc3ccc(Cl)cc3)nn12,15 µM,5.8 µM,16 µM,–
Fc1ccc(-c2nc3sc(Cc4ccc(Cl)cc4)nn3c2Br)cc1,> 250 µM,> 250 µM,> 250 µM,–
Cc1ccc(-c2cn3nc(Cc4ccc(Cl)cc4)sc3n2)cc1,> 250 µM,> 250 µM,> 250 µM,–
O=Cc1c(-c2ccc(F)cc2)nc2sc(Cc3ccc(Cl)cc3)nn12,20 µM,17 µM,20 µM,–
Cc1ccc(-c2nc3sc(Cc4ccc(Cl)cc4)nn3c2SC#N)cc1,32 µM,22 µM,22 µM,–
Clc1ccc(Cc2nn3c(Br)c(-c4ccc(Cl)cc4)nc3s2)cc1,> 250 µM,> 250 µM,> 250 µM,–
Clc1ccc(Cc2nn3cc(-c4ccc(Cl)cc4)nc3s2)cc1,> 250 µM,> 250 µM,95 µM,–
N#CSc1c(-c2ccc(Br)cc2)nc2sc(Cc3ccc(Cl)cc3)nn12,81 µM,61 µM,22 µM,–
N#CSc1c(-c2ccc(Cl)cc2)nc2sc(Cc3ccc(Cl)cc3)nn12,49 µM,30 µM,20 µM,–
Clc1ccc(Cc2nn3cc(-c4ccc(Cl)cc4Cl)nc3s2)cc1,247 µM,> 250 µM,109 µM,–
Cc1ccc(-c2nc3sc(Cc4ccc(Cl)cc4)nn3c2C=O)cc1,23 µM,17 µM,21 µM,–
O=Cc1c(-c2cc3ccccc3oc2=O)nc2sc(Cc3ccc(Cl)cc3)nn12,0.89 µM,0.75 µM,0.9 µM,Activity (REH [3]): 0.13%; viability at 1 µM (REH [4]): 54.8%; Ratio IC50 (L1210 [5]): 3; selectivity ratio [6]: 3; IC50 (K562): 0.9 µM; Activity (REH [7]): 9.1%; Activity (REH [8]): 21.5%; Activity (REH [9]): 14.6%; Activity (REH [10]): Active; Ratio IC50 (HeLa [11]): 3; Activity (REH [12]): 0.16%; Activity (REH [13]): 0.16%; Activity (REH [14]): Active; Activity (REH [15]): Active; Activity (REH [16]): 0.12%; Activity (REH [17]): inactive; IC50 (REH [18]): 0.67 µM; fold change (FC) (REH [19]): 6; Activity (REH [20]): 36.99%; Activity (REH [21]): inactive
Clc1ccc(Cc2nn3c(Br)c(-c4ccccc4)nc3s2)cc1,> 250 µM,> 250 µM,> 250 µM,–
Cc1ccc(-c2nc3sc(Cc4ccc(Cl)cc4)nn3c2Br)cc1,> 250 µM,> 250 µM,> 250 µM,–
Clc1ccc(Cc2nn3cc(-c4ccccc4)nc3s2)cc1,> 250 µM,> 250 µM,> 250 µM,–
COc1ccc(-c2nc3sc(Cc4ccc(Cl)cc4)nn3c2SC#N)cc1,16 µM,10 µM,9 µM,–

Structure (SMILES),IC50 (L1210 [1]),IC50 (CCRF-CEM),IC50 (HeLa [2]),further results
c1ccc([C@H]2CN3CCSC3=N2)cc1 [LEVAMISOLE],206 µM,> 250 µM,250 µM,–
N#CSc1c(-c2ccc(F)cc2)nc2sc(Cc3ccc(Cl)cc3)nn12,23 µM,24 µM,20 µM,–
O=Cc1c(-c2ccccc2)nc2sc(Cc3ccc(Cl)cc3)nn12,20 µM,22 µM,45 µM,–
N[C@@H](Cc1ccc(N(CCCl)CCCl)cc1)C(=O)O [MELPHALAN],–,1.4 µM,–,–
COc1ccc(-c2nc3sc(Cc4ccc(Cl)cc4)nn3c2C=O)cc1,5.3 µM,3.8 µM,6 µM,–
O=Cc1c(-c2ccc(Br)cc2)nc2sc(Cc3ccc(Cl)cc3)nn12,4.6 µM,4 µM,4.2 µM,–
O=c1oc2ccccc2cc1-c1cn2nc(Cc3ccc(Cl)cc3)sc2n1,> 10 µM,> 10 µM,> 10 µM,–
N#CSc1c(-c2ccccc2)nc2sc(Cc3ccc(Cl)cc3)nn12,24 µM,14 µM,12 µM,–
N#CSc1c(-c2cc3ccccc3oc2=O)nc2sc(Cc3ccc(Cl)cc3)nn12,1.3 µM,1.4 µM,1 µM,IC50 (K562): 3.1 µM; IC50 (REH [18]): 6.2 µM
Clc1ccc(Cc2nn3c(Br)c(-c4ccc(Br)cc4)nc3s2)cc1,> 250 µM,238 µM,188 µM,–
Clc1ccc(Cc2nn3cc(-c4ccc(Br)cc4)nc3s2)cc1,> 250 µM,> 250 µM,> 250 µM,–
COc1ccc(-c2cn3nc(Cc4ccc(Cl)cc4)sc3n2)cc1,38 µM,> 250 µM,> 250 µM,–
N#CSc1c(-c2ccc(Cl)cc2Cl)nc2sc(Cc3ccc(Cl)cc3)nn12,49 µM,46 µM,18 µM,–
O=c1oc2ccccc2cc1-c1nc2sc(Cc3ccc(Cl)cc3)nn2c1Br,5.2 µM,3.7 µM,4.5 µM,–
O=[N+]([O-])c1ccc(-c2cn3nc(Cc4ccc(Cl)cc4)sc3n2)cc1,214 µM,> 250 µM,> 250 µM,–
O=Cc1c(-c2ccc(Cl)cc2Cl)nc2sc(Cc3ccc(Cl)cc3)nn12,82 µM,79 µM,64 µM,–
O=Cc1c(-c2ccc([N+](=O)[O-])cc2)nc2sc(Cc3ccc(Cl)cc3)nn12,15 µM,13 µM,17 µM,–
Fc1ccc(-c2cn3nc(Cc4ccc(Cl)cc4)sc3n2)cc1,> 250 µM,> 250 µM,> 250 µM,–
Clc1ccc(Cc2nn3c(Br)c(-c4ccc(Cl)cc4Cl)nc3s2)cc1,31 µM,106 µM,118 µM,–

# — ChEMBL document CHEMBL3351601, “2-(4-Chlorobenzyl)-6-arylimidazo[2,1-b][1,3,4]thiadiazoles: synthesis, cytotoxic activity and mechanism of action” (Eur J Med Chem, 2014)
